Kir21 inh: Kir2.1 (mouse) channel inhibition. P35561. HEK293-Kir2.1, FluxOR thallium flux fluorescence; hits give low values. B-score at 10 µM. 310,000 compounds, 0.85% hits. AID 1672;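 active = fluorescence ratio B-score at or below minus 3 SD of library scores, with starting-brightness B-score within 2 SD, cut at about -4.2 in these data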;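 note: channel flux triggered by added potassium and thallium sulfate stimulus; B-score of peak minus minimum fluorescence over baseline after thallium stimulus; more negative B-score means stronger Kir2.1 block with less thallium influx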
MrgX1 agonist: activates human MrgX1 receptor signaling; Q96LB2; MrgX1-HEK293 cells, Fluo-4 calcium fluorescence, agonist mode; hits give high values; B-score at 10 µM; 310,000 compounds, 0.44% hits; AID 588627;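 active = calcium response B-score plate-corrected fluorescence ratio at least 3 library SD, with starting fluorescence B-score inside 5 SD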
Target sequence (Q96LB2 whole entry, looked up): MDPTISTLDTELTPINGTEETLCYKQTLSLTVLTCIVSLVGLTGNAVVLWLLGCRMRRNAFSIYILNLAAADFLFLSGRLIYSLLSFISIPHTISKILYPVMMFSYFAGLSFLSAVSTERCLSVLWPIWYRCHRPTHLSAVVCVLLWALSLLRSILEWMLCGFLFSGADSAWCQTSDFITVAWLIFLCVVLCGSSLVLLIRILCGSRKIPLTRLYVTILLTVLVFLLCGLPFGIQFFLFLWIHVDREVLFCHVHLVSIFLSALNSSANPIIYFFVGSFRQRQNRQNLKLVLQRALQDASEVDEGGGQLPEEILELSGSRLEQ
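Test system: HEK293 cells stably expressing human MrgX1 receptor; amount: 15,000 cells per well; doses: compound delivered in addition one of three; times: overnight plating before 1 h dye loading; detection: Fluo-4 NW calcium-flux fluorescence, kinetic read; read-out basis: B-scored fluorescence response ratio; controls: positive and negative controls per plate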
MrgX1 antagonist: blocks BAM8-22 activation of human MrgX1 receptor; 310,000 compounds, 1.3% hits; B-score at 10 µM; Q96LB2; MRGX1-HEK293 calcium flux, Fluo-4, BAM8-22 antagonism; hits give low values; AID 588676;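 active = calcium-response B-score plate-corrected more than 3 library SD below zero, starting fluorescence within 5 deviations, no agonist response on first addition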;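 note: peak minus trough fluorescence over baseline after final BAM8-22 challenge near maximal dose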
MrgX1 PAM: human MrgX1 positive allosteric modulation, primary screen. B-score at 10 µM. MrgX1-HEK293, Fluo-4 calcium flux, FDSS; hits give high values. 310,000 compounds, 0.63% hits. Q96LB2;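 active = plate-corrected calcium response at least 3 library SD above typical, normal starting fluorescence, not activating the receptor alone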;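 note: compound read alongside a low EC10 to EC30 dose of BAM8-22 agonist; peak minus trough fluorescence over baseline measured at the second addition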
RGS4 block: human RGS4 inhibition. P49798. HEK293 M3R/RGS4 inducible, Fluo-4 calcium flux; hits give high values; triggered by carbachol at its EC20. B-score at 10 µM. 310,000 compounds, 0.45% hits;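 active = B-score, a plate-corrected calcium signal, over three deviations above library mean, with baseline fluorescence within five deviations of library mean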;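 note: RGS4 expression induced by doxycycline in cells with stable M3 receptor; B-score is computed from the integrated fluorescence ratio over baseline after carbachol; higher B-score means a larger calcium signal and so more RGS4 inhibition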
Target sequence (P49798 whole entry, looked up): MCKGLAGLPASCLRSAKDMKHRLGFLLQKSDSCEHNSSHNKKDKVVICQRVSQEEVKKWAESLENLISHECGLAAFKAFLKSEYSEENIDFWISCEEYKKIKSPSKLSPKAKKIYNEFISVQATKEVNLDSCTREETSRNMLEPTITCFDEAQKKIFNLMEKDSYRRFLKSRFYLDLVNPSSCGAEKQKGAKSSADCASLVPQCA
RGS4 act: RGS4 potentiation or activation | 310,000 compounds, 0.92% hits | HEK293 M3R/inducible RGS4, carbachol calcium flux Fluo4; hits give low values | B-score at 10 µM | AID 463111;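 active = B-score of the integrated calcium signal more than 4 SD below the library mean, with starting fluorescence not abnormally high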;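 note: negative B-score means reduced calcium response which marks RGS4 activation or potentiation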
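Assay system: HEK293 FlpIn-TREx cells, stable M3R, doxycycline-inducible RGS4 / Probe or stimulus: carbachol, ECmax concentration / Times: overnight RGS4 induction, 30 min dye load 37 °C, 20 min compound RT / Signal: kinetic calcium fluorescence imaging with Fluo4-AM dye, 2 µM / Measure: Agonist-evoked peak-minus-minimum fluorescence over baseline, integrated ratio, B score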
RGS4 inh valid: RGS4 inhibitor validation; shares compounds with RGS4 block; HEK293 M3R/RGS4, carbachol calcium Fluo-4 fluorescence; carbachol added at its EC20; 0 = buffer wells, 100 = carbachol control; calcium response, % at 10 µM; 1,700 compounds, 65% hits;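 active = duplicate-averaged calcium response above the buffer-only control mean plus 5 SD of those controls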;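 note: integrated fluorescence ratio F max minus min over baseline F0; higher response in RGS4-induced cells means RGS4 inhibition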
RGS4 uninduced: counter-screen for RGS4 inhibitors: effect in non-induced cells | shares compounds with RGS4 block | HEK293 M3R non-induced, carbachol calcium Fluo-4; submaximal (EC20) carbachol stimulus; buffer wells 0%, carbachol control wells 100% | activity (percent), % at 10 µM | 1,900 compounds, 20% hits | AID 493000; call rule not given here;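 note: RGS4 induction absent so cells express M3R without RGS4; higher means more calcium signal and flags a non-specific hit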
M3R basal Ca ctr: second counter-screen for RGS4 inhibitors: non-induced cells without carbachol; calcium response (agonist-mode artifact), % at 10 µM; 1,900 compounds, 22% hits; AID 493001; HEK293 M3R/RGS4 non-induced, Fluo-4 calcium, no carbachol; normalised: buffer wells 0%, carbachol wells 100%; shares compounds with RGS4 block;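 active = duplicate-averaged calcium rise in uninduced cells above buffer wells' mean plus 5 SD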
MrgX1 ag confirm: human MrgX1 agonism, re-confirmation screen; shares compounds with MrgX1 agonist; MrgX1-HEK293, Fluo-4 calcium fluorescence, FDSS; activation, % at 10 µM; 600 compounds, 78% hits; AID 602412;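 active = calcium signal rise, corrected for plate position, at least 3 library SD high, with starting brightness within 5 such deviations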
MrgX1 PAM conf: confirmation of human MrgX1 receptor positive allosteric modulators; shares compounds with MrgX1 PAM; MrgX1-HEK293, Fluo-4 calcium fluorescence, FDSS; activation (ratio percentage), % at 10 µM; 1,200 compounds, 13% hits;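 active = ratio at least 3 SD above the weak peptide control, stable starting fluorescence, no direct agonism earlier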;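 note: compound followed by low BAM8-22 agonist challenge near EC20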
MrgX1 antag conf: reconfirmed antagonist of human MrgX1 receptor signaling; shares compounds with MrgX1 antagonist; MrgX1-HEK293, BAM8-22 calcium flux, Fluo-4; hits give low values; remaining BAM8-22 calcium response % of control (hits give low values), % at 10 µM; 2,300 compounds, 19% hits;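 active = remaining agonist calcium response no higher than 100% minus 3 SD of agonist-only control wells, with starting fluorescence near control levels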;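 note: agonist BAM8-22 given at a near maximal EC90 to ECmax level; peak minus minimum fluorescence divided by baseline after agonist addition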
HEK293 Ca flux: MrgX1 antagonist counter-screen hit in parental HEK293 cells; shares compounds with MrgX1 antagonist; 4,000 compounds, 2% hits; Fluo-4 calcium fluorescence, FDSS; fluorescence ratio F(max-min)/F0 at 10 µM;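 active = duplicate-averaged calcium fluorescence ratio at least three times the standard deviation of buffer wells, a nonspecific response in parental cells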
HEK293 Ca counter: activity in parental HEK293 cells without MrgX1 | shares compounds with MrgX1 antagonist | parental HEK293 calcium flux, Fluo-4 fluorescence ratio; hits give high values | fluorescence ratio F(max-min)/F0 at 10 µM | 4,000 compounds, 0.4% hits | AID 624114;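 active = calcium fluorescence ratio, averaged over duplicates, at least 3 SD of the buffer-well ratio, meaning a nonspecific response in receptor-free cells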;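 note: untransfected parental HEK293 lacking MrgX1 used as counterscreen for MrgX1 allosteric activators; fluorescence change taken during the second addition on a kinetic imager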
HEK293 Ca cntr2: MrgX1 activator counter-screen hit in parental HEK293 cells; shares compounds with MrgX1 antagonist; Fluo-4 calcium fluorescence (FDSS); hits give high values; fluorescence ratio F(max-min)/F0 at 10 µM; 4,000 compounds, 8.7% hits;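 active = calcium fluorescence ratio at least three times the spread of buffer wells, meaning a non-specific response in parental cells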
* hit, by the source's call; i = inactive; / = no result shown. Rows were chosen to be rich in hits. Some 4.1% of all compounds tested hit in one or more screens of this group.

SMILES	Kir21 inh	MrgX1 agonist	MrgX1 antagonist	MrgX1 PAM	RGS4 block	RGS4 act	RGS4 inh valid	RGS4 uninduced	M3R basal Ca ctr	MrgX1 ag confirm	HEK293 Ca flux	HEK293 Ca counter	HEK293 Ca cntr2	others
O=C(NC(=S)NNC(=O)c1ccccc1O)c1ccc(F)cc1	0.01	i	i	i	i	i	/	/	/	/	/	/	/
CC1CCN(c2ccc(NC(=O)c3cccnc3Cl)cc2)CC1	-0.72	i	i	i	i	i	/	/	/	/	/	/	/
CCOC(=O)[C@@H]1[C@H]2COc3ccccc3[C@@H]2N2C(=O)N(c3ccc(Cl)cc3)C(=O)[C@@]12C	-0.47	i	-8.1*	i	i	i	i	i	i	/	i	i	i	MrgX1 antag conf=i
COc1cc(C2C(C#N)=C(N)Oc3cc(N(C)C)ccc32)cc2c1OCO2 (centres undefined)	-1.7	94*	i	i	i	i	i	i	108%*	273%*	i	i	86*
Cc1cnnn1-c1ccc(C(=O)CCl)cc1	0.47	28*	i	i	11*	i	86%*	38%*	19%*	252%*	i	i	48*
OCc1nc2ccccc2n1Cc1ccc(Cl)cc1	1.3	i	i	i	i	i	/	/	/	/	/	/	/
Cc1ccccc1Nc1nc(N)nc(-c2oc3ccccc3c2C)n1	0.19	i	i	47*	6*	i	27%*	42%*	i	/	i	i	i	MrgX1 PAM conf=33%*
Nc1ncnc2c1ncn2C1OC(CO)C(O)C1O (centres undefined)	1.7	i	i	9.4*	9.4*	i	41%*	71%*	i	/	i	i	i	MrgX1 PAM conf=i
O=C(CCN1CCN(c2ccccc2F)CC1)c1ccc(Br)cc1	-1.1	40*	i	i	19*	i	39%*	i	8.5%*	i	i	i	i
Cc1ccc(-c2c(=O)n(O)c3ccccc3[n+]2[O-])cc1	0.14	i	i	i	i	i	/	/	/	/	/	/	/
O=C(OCC(=O)N1CCCC1)c1cccc(Br)c1	-0.05	i	i	i	i	i	/	/	/	/	/	/	/

Screening results (PubChem)
